For series [1], the system named is Mus musculus. The series can be described thus: Uterotropic activity in immature mouse assessed as change in uterus weight at 250 mg/kg, sc relative to control. Format: organism-based. More on the design: dose 250 mg/kg, route subcutaneous. The settings on record: in vivo. The gist of the method:
(§1)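 Immature mice dosed subcutaneously or intragastrically. Uterine weight (mg) is compared between treated and control groups, reported as mean ± spread. n=10 for control and for treated animals.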

The subject of series [2] is Rattus norvegicus. The series can be described thus: Cholesterol-lowering activity in propylthiouracil-induced hypercholesterolemic rat model assessed as change in plasma cholesterol at 10 mg/kg administered intragastrically relative to control. Format: functional. The settings on record: route intragastric. The gist of the method:
(§2)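 Male rats made hypercholesterolemic with propylthiouracil; compounds given intragastrically. Read-out is the percent change in plasma cholesterol concentration versus control. n=8 for control and for treated animals. Significance is by Student's t, with t greater than 1.65 taken as p < 0.05.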

For series [3], the system named is Mus musculus. The series can be described thus: Uterotropic activity in immature mouse assessed as change in uterus weight at 25 mg/kg, sc relative to control. Format: Functional, organism-based. More on the design: dose 25 mg/kg, route subcutaneous. The settings on record: in vivo. The gist of the method:
as §1

Series [4] has as its system Rattus norvegicus. The series can be described thus: Cholesterol-lowering activity in propylthiouracil-induced hypercholesterolemic rat model assessed as change in plasma cholesterol at 5 mg/kg administered intragastrically relative to control. Format: functional. As to conditions: route intragastric. In outline:
as §2

The subject of series [5] is Mus musculus. In words: Uterotropic activity in immature mouse assessed as change in uterus weight at 625 mg/kg, sc relative to control. Format: organism-based. On the set-up: dose 625 mg/kg, route subcutaneous. As to conditions: in vivo. The gist of the method: as §1
In series [6] the test system is Rattus norvegicus. In words: Cholesterol-lowering activity in propylthiouracil-induced hypercholesterolemic rat model assessed as change in plasma cholesterol at 20 mg/kg administered intragastrically relative to control. As to conditions: route intragastric. Format: functional. The gist of the method:
as §2

The subject of series [7] is Rattus norvegicus. In words: Hypolipidemic activity in normal rat assessed as reduction in cholesterol level at 0.2 % administered in diet for 5 days. Format: functional. On the set-up: scale not given: the % may be the effect or the level left. In outline: (§3)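 Normal rats received compound at 0.2% in the diet. Plasma cholesterol and triglyceride are expressed as % of control. n=8 for control and for treated animals. Significance is by Student's t, with t greater than 1.65 taken as p < 0.05.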

The subject of series [8] is Rattus norvegicus. The series can be described thus: Hypolipidemic activity in normal rat assessed as reduction in triglyceride level at 0.2 % administered in diet for 5 days. Format: functional. More on the design: scale not given: the % may be the effect or the level left. In outline: as §3
Series [9] relates to Mus musculus. In words: Uterotropic activity in immature mouse assessed as change in uterus weight at 250 mg/kg administered intragastrically relative to control. Format: organism-based. More on the design: dose 250 mg/kg, route intragastric. As to conditions: in vivo, po. The gist of the method:
as §1

`COC(=O)CCC(=O)OCC(C)(C)Oc1ccc2c(c1)CCc1c-2ccc2c1CCC2(C)C`: the Activity in the series on Mus musculus [1] is recorded as 15.7 mg; in the series with Rattus norvegicus [2], -18%.

Consider `CCN(CC)CCOc1ccc2c(c1)CCc1c-2ccc2c1CCC2(C)C.O=C(O)C(=O)O`, for which the Activity in the series on Mus musculus [3] is 16.4 mg; with Rattus norvegicus [2], -19%; with Rattus norvegicus [4], -14%.

`CC1(C)CCc2c1ccc1c2CCc2cc(O)ccc2-1`: the Activity in the series with Mus musculus [5] is 34.9 mg; in the series on Mus musculus [1], 22.6 mg; with Rattus norvegicus [2], -16%; in the series with Rattus norvegicus [4] it was 4%; with Rattus norvegicus [6] it was -10%.

Consider `CCOC(=O)C(C)(C)Oc1ccc(Cl)cc1` [CLOFIBRATE], for which the results for the Activity in the series with Rattus norvegicus [7], in the series with Rattus norvegicus [8] and in the series with Rattus norvegicus [2] were 72%, 43% and 1%, respectively.

For the compound `CC1(C)CCc2c1ccc1c2CCc2cc(OCCN3CCCC3)ccc2-1`, the Activity is listed as 8.1 mg in the series with Mus musculus [9], 11.2 mg with Mus musculus [3], -17% in the series on Rattus norvegicus [2] and -5% with Rattus norvegicus [4].

As for `CCOC(=O)C(C)(C)Oc1ccc2c(c1)CCc1c-2ccc2c1CCC2(C)C`, in the series on Rattus norvegicus [2], the Activity is listed as -9%.

Regarding `CN1C(=O)[C@@H]2CC[C@@H]1[C@@H](OC(=O)C(C)(C)Oc1ccc3c(c1)CCc1c-3ccc3c1CCC3(C)C)C2`, in the series on Rattus norvegicus [2], the Activity was -4%.

Consider `CC(Oc1ccc2c(c1)CCc1c-2ccc2c1CCC2(C)C)C(=O)O` (configuration not stated), for which the Activity in the series on Rattus norvegicus [2] was 3%.

For the compound `CC(C)(COC(=O)CCC(=O)O)Oc1ccc2c(c1)CCc1c-2ccc2c1CCC2(C)C`, the Activity in the series on Mus musculus [3] is given as 20.6 mg; in the series with Rattus norvegicus [2], -7%.

With `CCOC(=O)COc1ccc2c(c1)CCc1c-2ccc2c1CCC2(C)C`, in the series with Rattus norvegicus [2], the Activity came to 8%.

As for `COc1ccc2c(c1)CCc1c-2ccc2c1CCC2(C)C`, the Activity with Mus musculus [1] came to 22.6 mg; in the series with Rattus norvegicus [2], 1%.

Regarding `CC(C)(Oc1ccc2c(c1)CCc1c-2ccc2c1CCC2(C)C)C(=O)O`, the Activity is listed as 8.4 mg with Mus musculus [9]; 75% in the series with Rattus norvegicus [7]; 17.2 mg in the series with Mus musculus [3]; 69% with Rattus norvegicus [8]; -18% in the series on Rattus norvegicus [2].

Turning to `CC(C)(CO)Oc1ccc2c(c1)CCc1c-2ccc2c1CCC2(C)C`, the figures for the Activity in the series on Mus musculus [1] and in the series on Rattus norvegicus [2] were 13.4 mg and -25%, respectively.

These data come from ChEMBL document CHEMBL3272291, “Potential hypolipidemic agents derived from 3-hydroxy-17,17-dimethylgona-1,3,5(10),8,11,13-hexaene” (J Med Chem, 1977).
